Bioassay records deposited in PubChem by several laboratories.
MT stabilize HCS = stabilizes microtubules in HeLa cells; % tubulin-high responders, % at 10 µM; AID 2205; HeLa tubulin immunostaining HCS, 24 h; share of cells brighter than vehicle mean+2SD; 200,000 compounds, 0.83% hits;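 active = plate Z-score above 3 for both tubulin-high and condensed-nucleus cell shares, with cell loss under 80%, at 10 µM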;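 note: anti alpha tubulin signal scored within the nucleus-defined area of each cell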
Cl transport mod = KCC2 (human) Cl- transport modulation. KCC2 cells, thallium flux FluoZin-2 fluorescence. B-score of Tl+ flux slope (higher = more flux/activation; lower = inhibition) at 10 µM. 190,000 compounds, 2.2% hits. AID 1456;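 active = thallium flux slope and its plate-corrected score both differing from the plate sample mean at a set confidence after two filtering rounds, in either direction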;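 note: slope of fluorescence scaled to starting intensity during 10 to 20 s after thallium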
Target sequence (Q9H2X9 whole entry, looked up): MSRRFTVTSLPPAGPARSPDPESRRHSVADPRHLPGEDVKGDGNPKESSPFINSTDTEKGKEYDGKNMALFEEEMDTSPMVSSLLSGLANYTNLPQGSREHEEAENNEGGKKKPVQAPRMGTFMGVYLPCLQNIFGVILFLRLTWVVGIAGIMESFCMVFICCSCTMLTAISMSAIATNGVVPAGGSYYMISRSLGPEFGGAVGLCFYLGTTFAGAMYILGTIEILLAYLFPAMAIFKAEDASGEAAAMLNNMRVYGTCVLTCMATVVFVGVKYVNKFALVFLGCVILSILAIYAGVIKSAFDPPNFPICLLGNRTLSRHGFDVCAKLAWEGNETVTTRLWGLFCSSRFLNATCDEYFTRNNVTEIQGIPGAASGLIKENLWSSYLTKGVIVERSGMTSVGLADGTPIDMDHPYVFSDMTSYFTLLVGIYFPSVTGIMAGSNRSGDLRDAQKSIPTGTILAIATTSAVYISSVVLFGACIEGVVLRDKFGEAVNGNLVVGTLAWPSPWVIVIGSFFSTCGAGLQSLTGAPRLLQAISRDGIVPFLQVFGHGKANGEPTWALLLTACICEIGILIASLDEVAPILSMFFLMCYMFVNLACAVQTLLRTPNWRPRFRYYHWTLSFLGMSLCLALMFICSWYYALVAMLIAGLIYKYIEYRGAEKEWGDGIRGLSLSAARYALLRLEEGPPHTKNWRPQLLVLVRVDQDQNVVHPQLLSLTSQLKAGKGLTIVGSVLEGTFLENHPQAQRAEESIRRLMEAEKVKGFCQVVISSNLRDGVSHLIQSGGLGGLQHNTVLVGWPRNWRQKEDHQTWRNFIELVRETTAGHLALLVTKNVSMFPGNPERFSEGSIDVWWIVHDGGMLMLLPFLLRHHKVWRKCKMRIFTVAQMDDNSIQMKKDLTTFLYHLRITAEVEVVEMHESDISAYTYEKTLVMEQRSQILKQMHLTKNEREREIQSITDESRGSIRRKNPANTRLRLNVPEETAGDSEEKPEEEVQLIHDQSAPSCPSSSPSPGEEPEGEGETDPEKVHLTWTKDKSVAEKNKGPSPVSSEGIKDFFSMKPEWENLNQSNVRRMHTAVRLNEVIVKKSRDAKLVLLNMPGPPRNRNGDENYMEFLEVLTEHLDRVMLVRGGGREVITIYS
WT yeast gro inh = growth inhibition of WT yeast, mitochondrial fusion screen. mitochondrial fusion phenotypic screen, WT strain. inhibition, % at 10 µM. 190,000 compounds, 2.1% hits. AID 1362; in the data active = inhibition above about 58%; tested in S. cerevisiae
Pf gametocyte = inhibitors of late stage P. falciparum gametocyte viability | P. falciparum stage V gametocytes, ATP luminescence, 24 h | inhibition, % at 10.9 µM | 150,000 compounds, 0.065% hits;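 active = inhibition above the mean plus 3 SD of compounds within the control limits, set per campaign, cut at about 38% in these data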
bCat nuc transl = alters nuclear translocation of beta-catenin in HeLa cells; immunofluorescence imaging; nuclear translocation activity, % at 5 µM; 190,000 compounds, 0.3% hits;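 active = nuclear translocation activity above 50% at 5 µM, with a well cell count of 50 or more; inconclusive = wells under 50 cells across six images, flagged as toxic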;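 note: per-cell ratio of nuclear to cytoplasmic median beta-catenin stain intensity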
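Test system: human HeLa cells, native beta-catenin. Compound dosing: 5 µM primary single dose, 0.1% DMSO, 0.02–20 µM confirmation series. Incubation: compound exposure 24 h at 37°C. Detection: beta-catenin immunostaining with DAPI counterstain, 20x imaging, 6 fields/well. Read-out basis: Nuclear/cytoplasmic beta-catenin signal ratio, % activation.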
KCC2 sec1 = confirmation of human KCC2 transport modulators. HEK293-KCC2, thallium flux, FluoZin2 fluorescence; hits give high values. normalised thallium flux (F/F0 slope) at 10 µM. shares compounds with Cl transport mod. 3,700 compounds, 15% hits;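 active = thallium flux slope above the same plate's solvent-only control mean plus 3 SD; inconclusive = the two replicate wells disagree; inactive = no significant difference from solvent-only control wells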
KCC2 bumet counter = thallium flux despite bumetanide block in KCC2 cells, secondary assay 3; shares compounds with Cl transport mod; HEK293-KCC2 + bumetanide/ouabain, thallium flux FluoZin2; hits give high values; normalized thallium flux at 10 µM; 3,700 compounds, 49% hits; AID 1714;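 active = thallium entry rate above the same plate's blocked-transporter control wells by more than 3 SD; inconclusive = the two repeat wells disagree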;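 note: raw slope of fluorescence over initial fluorescence between 10 and 20 s after thallium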
KCC2 sec2 = KCC2 (human) modulation, second secondary assay; shares compounds with Cl transport mod; HEK293-KCC2, thallium flux FluoZin2 fluorescence; actives lie on both sides; F/F0 rise rate, 10–20 s post-thallium; normalized thallium flux at 10 µM; 3,700 compounds, 23% hits;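 active = thallium flux slope more than 3 SD above or below the plate's solvent-only control mean, mostly below; inconclusive = the two repeat wells disagreed; inactive = no significant shift from solvent-only controls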
HEK counter1 = counter-screen for KCC2 modulators: effect in parental HEK293 cells; 3,700 compounds, 46% hits; AID 1716; shares compounds with Cl transport mod; thallium flux rate (normalised fluorescence) at 10 µM; thallium flux FluoZin2, ouabain; baseline-ratio fluorescence slope, 10–20 s after thallium;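 active = thallium flux rate significantly above the same plate's solvent-only control wells, beyond their mean plus 3 SD; inconclusive = the two replicate wells gave conflicting results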
KCC2 ouabain = modulates human KCC2 on retest with ouabain. shares compounds with Cl transport mod. HEK293-KCC2, thallium flux FluoZin2 fluorescence; bidirectional: low = inhibitor, high = activator. raw Tl+ flux slope (below DMSO = inhibition, above = activation) at 10 µM. 3,700 compounds, 48% hits. AID 1717;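 active = thallium flux slope beyond 3 SD from same-plate DMSO control mean in most replicates, usually higher, sometimes lower; inconclusive = repeat tests gave conflicting results; inactive = no significant difference from controls in most replicates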;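 note: slope of initial-normalized fluorescence between seconds 10 and 20 after thallium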
HEK counter2 = parental HEK flux effect, counter-screen 2; 3,700 compounds, 33% hits; shares compounds with Cl transport mod; HEK293 parental, thallium flux FluoZin-2 fluorescence slope; thallium flux slope at 10 µM;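 active = thallium flux slope above the same plate's solvent-control mean plus 3 SD in both duplicate wells; inconclusive = duplicate wells that disagreed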;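 note: run without ouabain in cells lacking the KCC2 cotransporter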
Hits are given with their value; – = inactive; ? = inconclusive; · = no result shown. In the library only some 4% were active in any assay of this set; here they are far more common.

SMILES | MT stabilize HCS | Cl transport mod | WT yeast gro inh | Pf gametocyte | bCat nuc transl | KCC2 sec1 | KCC2 bumet counter | KCC2 sec2 | HEK counter1 | KCC2 ouabain | HEK counter2
COc1cccc(C(=O)NNC(=O)c2sccc2-n2cccc2)c1 | – | 5.9 | – | – | – | – | 0.012 | – | 0.012 | – | 0.014
C/C(N)=C(/C#N)C(=O)COC(=O)CNC(=O)c1ccc(Cl)cc1Cl | – | – | – | – | – | · | · | · | · | · | ·
S=C(NCC1CC1)N/N=C/c1ccccc1Cl | · | 10.3 | · | – | – | ? | 0.0241 | – | 0.01 | ? | –
COc1ccccc1NC(=S)N(CCN1CCCCCC1)Cc1cccs1 | – | – | – | – | – | · | · | · | · | · | ·
O=C(CN1C(=O)NC2(CCCCCC2)C1=O)c1ccc2c(c1)OCCO2 | – | · | – | · | – | – | 0.014 | – | ? | – | –
Cc1ccccc1OCC(=O)N=Nc1c(O)n(C)c2ccccc12 | · | 28 | · | – | – | ? | 0.029 | – | 0.029 | 0.031 | 0.022
C[n+]1cccc(/C=N/NC(=O)CC23CC4CC(CC(C4)C2)C3)c1 | · | · | · | – | – | · | · | · | · | · | ·
Cc1cnc(NC(=O)CSc2nnc(Cc3ccccc3)o2)s1 | – | -4.44 | – | · | · | – | – | 0.0212 | – | ? | –
CC1Cc2ccccc2N1C(=S)NC(=O)c1ccco1 (stereo not given) | – | 26 | – | – | – | 0.012 | 0.056 | 0.042 | 0.039 | 0.049 | 0.029
COc1cc(/C=N/NC(=O)c2c(C)nnn2-c2nonc2N)ccc1O | – | 4.7 | – | – | – | – | – | – | – | – | –
O=C(O)CCc1nn2c3ccccc3n(CC(=O)c3cccs3)c2nc1=O | – | – | – | – | – | · | · | · | · | · | ·
NN/C(=C\[N+](=O)[O-])Nc1ccccc1 | – | – | – | – | – | · | · | · | · | · | ·
Cc1nc2ccc(NS(=O)(=O)c3ccc(F)c(C)c3)cc2[nH]1 | · | · | · | – | · | · | · | · | · | · | ·
Cc1ccc(-n2cc(CN3CCC(CO)(Cc4ccccc4)CC3)cn2)cc1 | – | – | – | – | – | · | · | · | · | · | ·
O=C(NNC(=S)Nc1cccc(C(F)(F)F)c1)c1ccc(Cl)cc1Cl | – | 6.29 | – | · | – | – | 0.0266 | – | 0.0213 | ? | 0.0221
Cc1cc(C)nc(NS(=O)(=O)c2ccc(CC(C)C)cc2)c1 | · | – | · | – | – | · | · | · | · | · | ·
Cc1ccc(C)c(/C=N/NC(=S)NCCc2ccccc2)c1 | – | – | – | – | · | · | · | · | · | · | ·
O=C(NCCOc1ccccc1F)c1ccccc1SCc1ccc(F)cc1 | – | -6.24 | – | – | · | – | – | 0.0221 | – | 0.0122 | –
CCOC(=O)c1cnc(SC)nc1Sc1ccccc1 | – | · | – | – | – | – | – | – | – | – | –
S=C(NCCc1ccccc1)N/N=C/c1cccc(Cl)c1Cl | – | 4.44 | – | – | – | – | 0.0126 | 0.0387 | 0.0107 | 0.0298 | –
COCc1nnc(NC(=O)CSc2ccccc2)s1 | – | -4.81 | – | – | – | – | – | – | – | – | –
Cc1cc(C[n+]2ncsc2N)c2ncccc2c1 | · | – | · | – | – | · | · | · | · | · | ·
C=CCN(CC=C)C(=S)NC(=O)c1ccc(OC)cc1 | – | 71.2 | – | – | – | 0.0527 | 0.119 | 0.0903 | 0.0986 | 0.0928 | 0.0955
O=S(=O)(CCCc1ccccc1)c1ncn[nH]1 | – | 4.7 | – | – | – | – | – | – | – | – | –
